# High-throughput results deposited in PubChem BioAssay by several laboratories.
# b-catenin transl = beta-catenin nuclear translocation modulation | HeLa beta-catenin nuclear translocation, immunofluorescence imaging | 0.3% of 190,000 active | nuclear translocation activity, % at 5 µM | AID 1665;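 active means nuclear translocation activity above 50% at 5 µM, with a well cell count of 50 or more; inconclusive means wells under 50 cells across six images, flagged as toxic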;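 further: per-cell ratio of nuclear to cytoplasmic median beta-catenin stain intensity; plate controls were DMSO negative control for no effect and GSK-3 inhibitor IX positive control for full effect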
#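 Assay system: human HeLa cells, native beta-catenin; doses: 5 µM primary, 0.02–20 µM confirmation; incubation: compound treatment 24 h, 37°C, 5% CO2; technique: fluorescence imaging of beta-catenin antibody stain plus DAPI; measure: % activation, nuclear-to-cytoplasmic median beta-catenin signal ratio per cell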
# Cl transport mod = modulators of human KCC2 chloride dependent transport. Q9H2X9. KCC2 cells, thallium flux FluoZin-2 fluorescence. B-score of Tl+ flux slope (higher = more flux/activation; lower = inhibition) at 10 µM. 2.2% of 190,000 active;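 active means thallium flux slope and its plate-corrected score both differing from the plate sample mean at a set confidence after two filtering rounds, in either direction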;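 further: slope of fluorescence scaled to starting intensity during 10 to 20 s after thallium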
# MT stabilize HCS = microtubule stabilization, imaging screen; % tubulin-high responders, % at 10 µM; HeLa tubulin immunostaining HCS, 24 h; share of cells brighter than vehicle mean+2SD; AID 2205; 0.83% of 200,000 active;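 active means plate Z-score above 3 for both tubulin-high and condensed-nucleus cell shares, with cell loss under 80%, at 10 µM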;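 further: anti alpha tubulin signal scored within the nucleus-defined area of each cell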
# WT yeast gro inh = growth inhibition of WT yeast, mitochondrial fusion screen; mitochondrial fusion phenotypic screen, WT strain; inhibition, % at 10 µM; 2.1% of 190,000 active; AID 1362; in the data active means inhibition above about 58%; tested in S. cerevisiae
# Pf gamet viab = inhibitors of late stage P. falciparum gametocyte viability | P. falciparum stage V gametocytes, ATP luminescence, 24 h | inhibition, % at 10.9 µM | 0.065% of 150,000 active | AID 743093;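 active means inhibition above the mean plus 3 SD of compounds within the control limits, set per campaign, cut at about 38% in these data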;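 further: 0% = DMSO wells and 100% = medium only without gametocytes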
# KCC2 sec1 = confirmation of human KCC2 transport modulators | shares compounds with Cl transport mod | HEK293-KCC2, thallium flux, FluoZin2 fluorescence; hits give high values | normalised thallium flux (F/F0 slope) at 10 µM | 15% of 3,700 active;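 active means thallium flux slope above the same plate's solvent-only control mean plus 3 SD; inconclusive means the two replicate wells disagree; inactive means no significant difference from solvent-only control wells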
# KCC2 bumet counter = thallium flux despite bumetanide block in KCC2 cells, secondary assay 3; HEK293-KCC2 + bumetanide/ouabain, thallium flux FluoZin2; hits give high values; shares compounds with Cl transport mod; 49% of 3,700 active; normalized thallium flux at 10 µM;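 active means thallium entry rate above the same plate's blocked-transporter control wells by more than 3 SD; inconclusive means the two repeat wells disagree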;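 further: raw slope of fluorescence over initial fluorescence between 10 and 20 s after thallium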
# KCC2 sec2 = KCC2 (human) modulation, second secondary assay | shares compounds with Cl transport mod | HEK293-KCC2, thallium flux FluoZin2 fluorescence; actives lie on both sides; F/F0 rise rate, 10–20 s post-thallium | normalized thallium flux at 10 µM | 23% of 3,700 active | AID 1715;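 active means thallium flux slope more than 3 SD above or below the plate's solvent-only control mean, mostly below; inconclusive means the two repeat wells disagreed; inactive means no significant shift from solvent-only controls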;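 further: raw slope with 0.1% DMSO as baseline and bumetanide as block control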
# HEK293 Tl flux = acts in parental HEK cells, KCC2 counter-screen; shares compounds with Cl transport mod; HEK293 parental cells, thallium flux FluoZin2, ouabain; baseline-ratio fluorescence slope, 10–20 s after thallium; thallium flux rate (normalised fluorescence) at 10 µM; 46% of 3,700 active; AID 1716;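 active means thallium flux rate significantly above the same plate's solvent-only control wells, beyond their mean plus 3 SD; inconclusive means the two replicate wells gave conflicting results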
# KCC2 ouabain = modulates human KCC2 on retest with ouabain; shares compounds with Cl transport mod; HEK293-KCC2, thallium flux FluoZin2 fluorescence; bidirectional: low = inhibitor, high = activator; raw Tl+ flux slope (below DMSO = inhibition, above = activation) at 10 µM; 48% of 3,700 active;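 active means thallium flux slope beyond 3 SD from same-plate DMSO control mean in most replicates, usually higher, sometimes lower; inconclusive means repeat tests gave conflicting results; inactive means no significant difference from controls in most replicates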;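 further: slope of initial-normalized fluorescence between seconds 10 and 20 after thallium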
# HEK293 Tl flux2 = acts in parental HEK cells, second KCC2 counter-screen; thallium flux slope at 10 µM; HEK293 parental, thallium flux FluoZin-2 fluorescence slope; 33% of 3,700 active; shares compounds with Cl transport mod;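 active means thallium flux slope above the same plate's solvent-control mean plus 3 SD in both duplicate wells; inconclusive means duplicate wells that disagreed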;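 further: run without ouabain in cells lacking the KCC2 cotransporter; slope of fluorescence scaled to its starting value between 10 and 20 s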
# * marks the source's active call; other numbers are inactive results; ? = inconclusive; nt = no result shown. Only some compounds are listed: those with a hit (about 4% of all), similar ones and a draw of the others.
SMILES,b-catenin transl,Cl transport mod,MT stabilize HCS,WT yeast gro inh,Pf gamet viab,KCC2 sec1,KCC2 bumet counter,KCC2 sec2,HEK293 Tl flux,KCC2 ouabain,HEK293 Tl flux2
COC(=O)c1ccccc1NC(=S)NC(=O)COc1ccc(C(C)C)cc1,-2,9.7*,3,-4,-5,0.011,0.017*,0.035,0.019*,0.036*,0.012
S=C(NCc1cccs1)Nc1ccc(Br)cc1Cl,-2,4.7*,4,49,nt,0.0075,0.0095*,0.031,0.011*,0.018,0.012*
O=C(NC1CCCC1)C(=O)N(c1ccccc1F)C(C(=O)NCC1CCCO1)c1cccs1 (stereo not given),-1,0.69,2,-31,-30,nt,nt,nt,nt,nt,nt
O=C(NCCC1=CCCCC1)C(=O)NCC1OCCCN1S(=O)(=O)c1ccc(F)cc1 (stereo not given),1,-1.3,4,1,nt,nt,nt,nt,nt,nt,nt
O=C(O)CC1SC(=Nc2ccccc2)N(c2ccccc2)C1=O (stereo not given),-4,0.37,2,6,nt,nt,nt,nt,nt,nt,nt
CC(C)(C)C(=O)Cn1c(=N)n(Cc2ccccc2Cl)c2ccccc21,nt,nt,1,14,nt,nt,nt,nt,nt,nt,nt
CCOC(=O)NC(=O)CSc1ccc(C)cc1C,-1,2.9*,5,0,12,0.0093,0.0063,0.033,?,0.017,0.011
O=C1c2ccccc2C(=O)N1c1ncc(Cc2ccc(Cl)cc2)s1,0,-0.88,3,1,9,nt,nt,nt,nt,nt,nt
N#CC(=NCc1cccnc1)C1=C(O)c2ccccc2C1=O,0,0.4,nt,nt,-6,nt,nt,nt,nt,nt,nt
O=C(Nc1nnc(SCc2ccc(F)cc2)s1)c1ccccn1,0,44*,2,67,19,0.0066,0.039*,?,0.036*,0.036*,0.027*
COCCNc1nc(-c2cc(C)c(C)cc2C)cs1,-1,-0.3,3,18,23,nt,nt,nt,nt,nt,nt
Cc1cccc(NC(=S)NNC(=O)c2cc3c(s2)CCC(C)C3)c1C (stereo not given),nt,37*,3,-14,17,0.0066,0.08*,0.061*,0.064*,0.062*,0.059*
CC(=O)NS(=O)(=O)c1ccc(N=c2ssc3c2-c2ccc(C)cc2NC3(C)C)cc1,-3,-2.7,3,5,-20,nt,nt,nt,nt,nt,nt
COc1ccc(NC(=O)CCCCCN2C(=O)CCC2=O)cc1Cl,nt,nt,2,-13,-9,0.0091,?,0.034,0.0085,0.023,0.011
CC(C)Cc1csc(NC(=O)c2ccc(Cl)cc2)c1C(=O)O,2,5.2*,4,2,1,0.0091,0.032*,0.029,0.018*,?,?
O=C(NC(=S)NCCC1=CCCCC1)c1cccnc1,0,14*,2,44,-3,0.0098,0.036*,0.031,0.013*,?,0.011*
O=C(c1cnn2c(C(F)(F)F)cc(-c3ccccc3)nc12)N1CCCCC1c1cccnc1 (stereo not given),1,-3.5,3,-6,-2,0.0055,0.004,0.029,0.0054*,0.017,0.0089
O=C(Cn1nc(-c2ccccc2)ccc1=O)NCc1ccc2c(c1)OCO2,-2,-3.3*,5,17,-7,0.0051,?,0.025*,0.0077,?,0.011
Cc1ccccc1-n1nnnc1SC(C)C(=O)NC1CCCc2ccccc21 (stereo not given),0,-3.5*,5,28,-12,0.0063,0.0045,0.034,0.0037,0.017*,0.011
CCSc1nnc(NC(=O)c2ccc3ccccc3n2)s1,-1,36*,7,nt,nt,0.032*,0.12*,0.035,0.088*,0.072*,0.018*
Cc1ccc(C)n1-c1ccc(C(=O)NN=C2CCCC2)cc1,-1,0.26,2,-14,-5,nt,nt,nt,nt,nt,nt
Cc1ccccc1OCC(=O)Nc1ccc2c(c1)n(C)c(=O)n2C,1,-0.0085,2,-4,-10,nt,nt,nt,nt,nt,nt
Cc1nc2[nH]c(=O)c3c(n2n1)NC1=C(C(=O)CC(C)(C)C1)C3c1ccc(F)cc1 (stereo not given),-1,nt,6,-15,11,0.006,0.0046,0.03,0.0068,0.018,0.01
O=C(NC(=S)N1CCOCC1)C12CC3CCC(CC(C3)C1)C2,0,2.6,2,-6,1,nt,nt,nt,nt,nt,nt
Cc1ccc(-c2nn(Cc3ccccc3)cc2/C=C/C(=O)O)cc1C,nt,-8.1*,1,2,nt,0.008,0.005,0.021*,0.008,0.011*,0.01
SMILES,b-catenin transl,Cl transport mod,MT stabilize HCS,WT yeast gro inh,Pf gamet viab,KCC2 sec1,KCC2 bumet counter,KCC2 sec2,HEK293 Tl flux,KCC2 ouabain,HEK293 Tl flux2
CN(CC(=O)NC1CCCc2ccccc21)S(=O)(=O)c1cccs1 (stereo not given),-1,-0.63,3,-9,nt,nt,nt,nt,nt,nt,nt
CCc1nnc(NC(=O)c2ccc(S(=O)(=O)N(CCOC)CCOC)cc2)o1,-2,-0.085,6,-29,nt,nt,nt,nt,nt,nt,nt
O=C(NCc1ccco1)c1ccc2ccccc2n1,0,nt,4,28,22,nt,nt,nt,nt,nt,nt
CC(=O)c1ccc(NC(=S)NC(=O)c2c(Cl)c(C)nn2C)cc1,-2,15*,2,14,14,0.015*,0.066*,0.037,0.031*,0.037*,0.015*
CCO[C@@H]1OC(C(=O)N2CCCCCCC2)=C[C@H](c2ccc(C(F)(F)F)cc2)[C@H]1CCCO,-2,-0.083,2,-8,nt,nt,nt,nt,nt,nt,nt
COc1cccc(C2Oc3ccccc3C3CC(c4cccs4)=NN32)c1 (stereo not given),2,6.5*,nt,nt,12,0.017,0.019*,0.032,0.013*,0.02,0.016*
CCOC(=O)c1ccc(Nc2nc(C)nc3c2nnn3Cc2ccccc2)cc1,nt,nt,nt,nt,2,nt,nt,nt,nt,nt,nt
N#CC1=C(N)N=C(SCc2ccccc2)C(C(N)=O)C12CCCCC2 (stereo not given),-1,-5.5*,3,0,nt,0.007,0.0094*,?,0.0076,0.014*,0.01
Cc1ccc(-n2c(CNc3ccc(C)c(Cl)c3)n[nH]c2=S)cc1,0,3.5*,3,54,-14,0.0094,0.084*,0.032,0.011*,0.028,?
Cc1cccc(-c2nnc(NC(=O)c3ccc(Cl)cc3)o2)c1,nt,91*,6,61,7,0.07*,0.16*,0.077*,?,0.12*,0.072*
